From ChEMBL document CHEMBL4118197, “The discovery and preclinical evaluation of BMS-707035, a potent HIV-1 integrase strand transfer inhibitor” (Bioorg Med Chem Lett, 2018)

Columns and labels:
[1] = Aqueous solubility of the compound; assay type: physicochemical
Outline: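 Aqueous solubility measured at pH 2.3, 6.1, 7.3 and 8.5, in µg/mL.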

[2] = biological target: Human immunodeficiency virus type 1 integrase (Human immunodeficiency virus 1, UniProt Q7ZJM1); assay: Inhibition of HIV1 integrase strand transfer activity
[3] = Clearance in Sprague-Dawley rat at 1 mg/kg, iv after 4 hrs; assay type: ADME, organism-based; details: in vivo
Outline: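 Male Sprague-Dawley rats given 1 mpk IV in PEG400/ethanol (90:10); blood sampled at 5 and 30 min and 1, 2 and 4 h post-dose; clearance from plasma profile.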

Human immunodeficiency virus type 1 integrase, sequence (Q7ZJM1 whole entry): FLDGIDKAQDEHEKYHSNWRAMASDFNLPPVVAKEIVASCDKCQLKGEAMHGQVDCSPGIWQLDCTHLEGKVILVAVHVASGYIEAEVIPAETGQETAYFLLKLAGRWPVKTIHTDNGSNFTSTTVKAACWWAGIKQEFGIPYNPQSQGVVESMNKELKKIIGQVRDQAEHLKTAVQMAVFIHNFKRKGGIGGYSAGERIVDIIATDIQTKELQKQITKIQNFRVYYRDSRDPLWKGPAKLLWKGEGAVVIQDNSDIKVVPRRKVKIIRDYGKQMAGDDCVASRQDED

SMILES	solubility [1] [µg/mL]	IC50 [2] [nM]	clearance [3] [mL/min/kg]
O=C(NCc1ccc(F)cc1N1CCCCS1(=O)=O)c1nc2n(c(=O)c1O)CCCC21CCCC1	≤ 5	5	
CN(C)S(=O)(=O)c1c(CNC(=O)c2nc3n(c(=O)c2O)CCOC3(C)C)ccc(F)c1F		10	62
Cc1cc(F)ccc1CNC(=O)c1nc2n(c(=O)c1O)CCOC2(C)C		2	
CC1(C)OCCn2c1nc(C(=O)NCc1ccc(F)cc1N1CCCCS1(=O)=O)c(O)c2=O		9	38
CC1(C)OCCn2c1nc(C(=O)NCc1ccc(F)cc1N1CCOCC1)c(O)c2=O		5	29

Continued, values first:

solubility [1] [µg/mL]	IC50 [2] [nM]	clearance [3] [mL/min/kg]	SMILES
≤ 5	4	46	CS(=O)(=O)c1cc(F)ccc1CNC(=O)c1nc2n(c(=O)c1O)CCCC21CCCC1
≤ 5	6		CN(C)S(=O)(=O)c1cc(F)ccc1CNC(=O)c1nc2n(c(=O)c1O)CCCC21CCCC1
≤ 5	2	17	Cc1cc(CNC(=O)c2nc3n(c(=O)c2O)CCCC32CCCC2)ccc1F
